Assay results published in ChEMBL document CHEMBL1828620, “Synthesis of novel 6-phenyl-2,4-disubstituted pyrimidine-5-carbonitriles as potential antimicrobial agents” (2011).
Values after ≈ are worked out from the molar mass of the structure shown.

Columns and labels:
Format in all cases: functional
Candida albicans [1] = test: Antifungal activity against Candida albicans IFO 0583 at 200 ug/disc after 48 hrs by agar disc diffusion method; settings: IFO 0583, 48 h, read-out: DIZ
How it was run: (§1)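 Agar disc diffusion: sterile 8 mm filter-paper discs moistened with compound solution in DMSO, placed on agar plates each pre-inoculated with one organism; plates held at 37 °C; growth inhibition zone diameter measured after 24 h (bacteria) or 48 h (C. albicans).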

Pseudomonas aeruginosa [2] = test: Antimicrobial activity against Pseudomonas aeruginosa IFO 3448 at 200 ug/disc after 24 hrs by agar disc diffusion method; settings: IFO 3448, 24 h, read-out: DIZ; how it was run: as §1
Micrococcus luteus [3] = test: Antimicrobial activity against Micrococcus luteus IFO 3232 at 200 ug/disc after 24 hrs by agar disc diffusion method; settings: IFO 3232, 24 h, read-out: DIZ; how it was run: as §1
Staphylococcus aureus [4] = test: Antimicrobial activity against Staphylococcus aureus IFO 3060 at 200 ug/disc after 24 hrs by agar disc diffusion method; settings: IFO 3060, 24 h, read-out: DIZ; how it was run: as §1
Bacillus subtilis [5] = test: Antimicrobial activity against Bacillus subtilis IFO 3007 at 200 ug/disc after 24 hrs by agar disc diffusion method; settings: IFO 3007, 24 h, read-out: DIZ; how it was run: as §1
Escherichia coli [6] = test: Antimicrobial activity against Escherichia coli IFO 3301 at 200 ug/disc after 24 hrs by agar disc diffusion method; settings: IFO 3301, 24 h, read-out: DIZ; how it was run: as §1
Micrococcus luteus [7] = test: Antimicrobial activity against Micrococcus luteus IFO 3232 after 24 hrs by two fold serial dilution method
Bacillus subtilis [8] = test: Antimicrobial activity against Bacillus subtilis IFO 3007 after 24 hrs by two fold serial dilution method
Staphylococcus aureus [9] = test: Antimicrobial activity against Staphylococcus aureus IFO 3060 after 24 hrs by two fold serial dilution method
Escherichia coli [10] = test: Antimicrobial activity against Escherichia coli IFO 3301 after 24 hrs by two fold serial dilution method
Pseudomonas aeruginosa [11] = test: Antimicrobial activity against Pseudomonas aeruginosa IFO 3448 after 24 hrs by two fold serial dilution method
Micrococcus luteus [12] = test: Antimicrobial activity against Micrococcus luteus IFO 3232 at 100 ug/disc after 24 hrs by agar disc diffusion method; how it was run: as §1
Bacillus subtilis [13] = test: Antimicrobial activity against Bacillus subtilis IFO 3007 at 100 ug/disc after 24 hrs by agar disc diffusion method; how it was run: as §1
Staphylococcus aureus [14] = test: Antimicrobial activity against Staphylococcus aureus IFO 3060 at 100 ug/disc after 24 hrs by agar disc diffusion method; how it was run: as §1
Pseudomonas aeruginosa [15] = test: Antimicrobial activity against Pseudomonas aeruginosa IFO 3448 at 100 ug/disc after 24 hrs by agar disc diffusion method; how it was run: as §1
Escherichia coli [16] = test: Antimicrobial activity against Escherichia coli IFO 3301 at 100 ug/disc after 24 hrs by agar disc diffusion method; how it was run: as §1
Candida albicans [17] = test: Antifungal activity against Candida albicans IFO 0583 at 100 ug/disc after 48 hrs by agar disc diffusion method; settings: IFO 0583, 48 h, read-out: DIZ; how it was run: as §1

Row | MIC (Bacillus subtilis [8]; IFO 3007, 24 h) | MIC (Staphylococcus aureus [9]; IFO 3060, 24 h) | Compound | zone of inhibition at 200 µg/disc (Candida albicans [1]) | zone of inhibition at 200 µg/disc (Pseudomonas aeruginosa [2]) | zone of inhibition at 200 µg/disc (Micrococcus luteus [3]) | zone of inhibition at 200 µg/disc (Staphylococcus aureus [4]) | zone of inhibition at 200 µg/disc (Bacillus subtilis [5]) | zone of inhibition at 200 µg/disc (Escherichia coli [6]) | further results
1 |  |  | N#Cc1c(-c2ccccc2)nc(SCc2ccccc2)[nH]c1=O | < 10 mm | < 10 mm | 16 mm | 16 mm | 17 mm | < 10 mm | 
2 |  |  | N#Cc1c(Sc2ccccc2)nc(SCc2ccc(Cl)cc2)nc1-c1ccccc1 | < 10 mm | < 10 mm | 12 mm | 12 mm | 14 mm | < 10 mm | 
3 | 1 µg/mL (≈ 2.82 µM) | 0.5 µg/mL (≈ 1.41 µM) | N#Cc1c(-c2ccccc2)nc(SCc2ccc([N+](=O)[O-])o2)[nH]c1=O | 11 mm | 21 mm | 24 mm | 33 mm | 28 mm | 22 mm | MIC (Micrococcus luteus [7]; IFO 3232, 24 h): 1 µg/mL (≈ 2.82 µM); MIC (Escherichia coli [10]; IFO 3301, 24 h): 2 µg/mL (≈ 5.64 µM); MIC (Pseudomonas aeruginosa [11]; IFO 3448, 24 h): 4 µg/mL (≈ 11.3 µM)
4 | 8 µg/mL (≈ 22.6 µM) | 8 µg/mL (≈ 22.6 µM) | N#Cc1c(O)nc(SCc2ccc(Cl)cc2)nc1-c1ccccc1 | < 10 mm | 12 mm | 19 mm | 20 mm | 19 mm | 14 mm | MIC (Micrococcus luteus [7]; IFO 3232, 24 h): 8 µg/mL (≈ 22.6 µM)
5 |  |  | CCSCCSc1nc(-c2ccccc2)c(C#N)c(=O)[nH]1 | 12 mm | 14 mm | 12 mm | 12 mm | 16 mm | 16 mm | 
6 | 8 µg/mL (≈ 26.4 µM) |  | CSCCSc1nc(-c2ccccc2)c(C#N)c(=O)[nH]1 | 14 mm | 18 mm | 15 mm | 16 mm | 18 mm | 21 mm | 
7 | 2 µg/mL (≈ 5.93 µM) | 4 µg/mL (≈ 11.9 µM) | N#Cc1c(-c2ccccc2)nc(SCc2ccc(F)cc2)[nH]c1=O | < 10 mm | 14 mm | 21 mm | 22 mm | 26 mm | 18 mm | MIC (Micrococcus luteus [7]; IFO 3232, 24 h): 4 µg/mL (≈ 11.9 µM); MIC (Escherichia coli [10]; IFO 3301, 24 h): 8 µg/mL (≈ 23.7 µM)
8 |  |  | GENTAMICIN SULFATE |  |  |  |  |  |  | MIC (Micrococcus luteus [7]): 2 µg/mL; inhibition zone (IZ) (Micrococcus luteus [12]): 18 mm; inhibition zone (IZ) (Bacillus subtilis [13]): 25 mm; inhibition zone (IZ) (Staphylococcus aureus [14]): 26 mm; MIC (Bacillus subtilis [8]): 2 µg/mL; MIC (Staphylococcus aureus [9]): 2 µg/mL; MIC (Escherichia coli [10]): 0.5 µg/mL; MIC (Pseudomonas aeruginosa [11]): 1 µg/mL; inhibition zone (IZ) (Pseudomonas aeruginosa [15]): 19 mm; inhibition zone (IZ) (Escherichia coli [16]): 20 mm
9 |  |  | N#Cc1c(Nc2ccc(C(F)(F)F)cc2)nc(SCc2ccc(Cl)cc2)nc1-c1ccccc1 | < 10 mm | < 10 mm | 13 mm | 15 mm | 17 mm | < 10 mm | 
10 |  |  | Cc1ccc(Sc2nc(SCc3ccc(Cl)cc3)nc(-c3ccccc3)c2C#N)cc1 | < 10 mm | < 10 mm | 11 mm | 14 mm | 13 mm | < 10 mm | 
11 |  |  | N#Cc1c(Nc2cccc(C(F)(F)F)c2)nc(SCc2ccc(Cl)cc2)nc1-c1ccccc1 | < 10 mm | < 10 mm | 11 mm | 14 mm | 14 mm | < 10 mm | 
12 |  |  | N#Cc1c(Nc2ccccc2C(F)(F)F)nc(SCc2ccc(Cl)cc2)nc1-c1ccccc1 | < 10 mm | < 10 mm | 10 mm | 12 mm | 12 mm | < 10 mm | 
13 |  |  | N#Cc1c(-c2ccccc2)nc(SCOCc2ccccc2)[nH]c1=O | < 10 mm | < 10 mm | 13 mm | 14 mm | 16 mm | < 10 mm | 
14 |  |  | Cc1ccccc1Sc1nc(SCc2ccc(Cl)cc2)nc(-c2ccccc2)c1C#N | < 10 mm | < 10 mm | < 10 mm | < 10 mm | < 10 mm | < 10 mm | 
15 |  |  | N#Cc1c(Cl)nc(SCc2ccc(Cl)cc2)nc1-c1ccccc1 | 12 mm | 14 mm | 18 mm | 24 mm | 26 mm | 16 mm | 
16 | 4 µg/mL (≈ 13.3 µM) | 4 µg/mL (≈ 13.3 µM) | CCOCCSc1nc(-c2ccccc2)c(C#N)c(=O)[nH]1 | < 10 mm | 11 mm | 17 mm | 21 mm | 24 mm | 14 mm | 
17 | 2 µg/mL (≈ 6.96 µM) | 8 µg/mL (≈ 27.8 µM) | COCCSc1nc(-c2ccccc2)c(C#N)c(=O)[nH]1 | < 10 mm | 10 mm | 17 mm | 18 mm | 22 mm | 12 mm | 
18 |  |  | N#Cc1c(-c2ccccc2)nc(SCc2ccc([N+](=O)[O-])cc2)[nH]c1=O | < 10 mm | < 10 mm | 13 mm | 14 mm | 17 mm | 12 mm | 
19 |  |  | Clc1ccccc1C(c1ccccc1)(c1ccccc1)n1ccnc1 [CLOTRIMAZOLE] |  |  |  |  |  |  | zone of inhibition at 100 µg/disc (Candida albicans [17]): 21 mm
20 |  |  | Cc1cccc(Sc2nc(SCc3ccc(Cl)cc3)nc(-c3ccccc3)c2C#N)c1 | < 10 mm | < 10 mm | < 10 mm | < 10 mm | < 10 mm | < 10 mm | 
21 | 1 µg/mL (≈ 2.24 µM) | 2 µg/mL (≈ 4.47 µM) | N#Cc1c(Nc2ccc(F)cc2)nc(SCc2ccc(Cl)cc2)nc1-c1ccccc1 | < 10 mm | < 10 mm | 19 mm | 16 mm | 18 mm | < 10 mm | MIC (Micrococcus luteus [7]; IFO 3232, 24 h): 4 µg/mL (≈ 8.95 µM)

Row | Compound | MIC (Bacillus subtilis [8]; IFO 3007, 24 h) | MIC (Staphylococcus aureus [9]; IFO 3060, 24 h) | zone of inhibition at 200 µg/disc (Candida albicans [1]) | zone of inhibition at 200 µg/disc (Pseudomonas aeruginosa [2]) | zone of inhibition at 200 µg/disc (Micrococcus luteus [3]) | zone of inhibition at 200 µg/disc (Staphylococcus aureus [4]) | zone of inhibition at 200 µg/disc (Bacillus subtilis [5]) | zone of inhibition at 200 µg/disc (Escherichia coli [6]) | further results
22 | CC1(C)S[C@@H]2[C@H](NC(=O)[C@H](N)c3ccccc3)C(=O)N2[C@H]1C(=O)O.O.O.O [AMPICILLIN TRIHYDRATE] | 0.5 µg/mL | 2 µg/mL |  |  |  |  |  |  | MIC (Micrococcus luteus [7]; IFO 3232, 24 h): 2 µg/mL; zone of inhibition at 100 µg/disc (Micrococcus luteus [12]; IFO 3232, 24 h, read-out: DIZ): 19 mm; zone of inhibition at 100 µg/disc (Bacillus subtilis [13]; IFO 3007, 24 h, read-out: DIZ): 21 mm; zone of inhibition at 100 µg/disc (Staphylococcus aureus [14]; IFO 3060, 24 h, read-out: DIZ): 23 mm; MIC (Pseudomonas aeruginosa [11]; IFO 3448, 24 h): 2 µg/mL; zone of inhibition at 100 µg/disc (Pseudomonas aeruginosa [15]; IFO 3448, 24 h, read-out: DIZ): 17 mm; zone of inhibition at 100 µg/disc (Escherichia coli [16]; IFO 3301, 24 h, read-out: DIZ): 17 mm
